Laboratory results published in ChEMBL document CHEMBL1770108, “Design and synthesis of substituted N-(1,3-diphenyl-1H-pyrazol-5-yl)benzamides as positive allosteric modulators of the metabotropic glutamate receptor subtype 5” (Bioorg Med Chem Lett, 2011).

What was measured:
[1] = biological target: T1, Metabotropic glutamate receptor 5 (Rattus norvegicus, UniProt P31424); assay: Displacement of [3H]-MPEP from mGluR5 in rat brain; format: tissue-based
Method in brief: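 Radioligand displacement binding using [3H]MPEP on rat brain membranes.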

[2] = biological target: T1, Metabotropic glutamate receptor 5; assay: Agonist activity at rat mGluR5 expressed in HEK293T cells assessed as effect on glutamate-induced calcium flux by calcium fluorescence assay; format: functional, cell-based, HEK-293T
Method in brief: (§1)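 Rat mGluR5-expressing cells loaded with a calcium-sensitive fluorescent dye receive vehicle or test compound. After 2.5 min, an EC20 concentration of glutamate is added, then an EC80 concentration 1 min later. This triple-add protocol allows simultaneous detection of agonist, potentiator and antagonist activity. Intracellular calcium release is read kinetically in every well by an imaging plate reader.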

[3] = biological target: Metabotropic glutamate receptor 5 (Rattus norvegicus) (UniProt P31424); assay: Agonist activity at rat mGluR5 expressed in HEK293T cells assessed as increase of glutamate-induced calcium flux by calcium fluorescence assay relative to control; format: functional, cell-based; settings: HEK-293T; method in brief: as §1
Chain of Metabotropic glutamate receptor 5 (Rattus norvegicus) (P31424 21-1203 limits assumed): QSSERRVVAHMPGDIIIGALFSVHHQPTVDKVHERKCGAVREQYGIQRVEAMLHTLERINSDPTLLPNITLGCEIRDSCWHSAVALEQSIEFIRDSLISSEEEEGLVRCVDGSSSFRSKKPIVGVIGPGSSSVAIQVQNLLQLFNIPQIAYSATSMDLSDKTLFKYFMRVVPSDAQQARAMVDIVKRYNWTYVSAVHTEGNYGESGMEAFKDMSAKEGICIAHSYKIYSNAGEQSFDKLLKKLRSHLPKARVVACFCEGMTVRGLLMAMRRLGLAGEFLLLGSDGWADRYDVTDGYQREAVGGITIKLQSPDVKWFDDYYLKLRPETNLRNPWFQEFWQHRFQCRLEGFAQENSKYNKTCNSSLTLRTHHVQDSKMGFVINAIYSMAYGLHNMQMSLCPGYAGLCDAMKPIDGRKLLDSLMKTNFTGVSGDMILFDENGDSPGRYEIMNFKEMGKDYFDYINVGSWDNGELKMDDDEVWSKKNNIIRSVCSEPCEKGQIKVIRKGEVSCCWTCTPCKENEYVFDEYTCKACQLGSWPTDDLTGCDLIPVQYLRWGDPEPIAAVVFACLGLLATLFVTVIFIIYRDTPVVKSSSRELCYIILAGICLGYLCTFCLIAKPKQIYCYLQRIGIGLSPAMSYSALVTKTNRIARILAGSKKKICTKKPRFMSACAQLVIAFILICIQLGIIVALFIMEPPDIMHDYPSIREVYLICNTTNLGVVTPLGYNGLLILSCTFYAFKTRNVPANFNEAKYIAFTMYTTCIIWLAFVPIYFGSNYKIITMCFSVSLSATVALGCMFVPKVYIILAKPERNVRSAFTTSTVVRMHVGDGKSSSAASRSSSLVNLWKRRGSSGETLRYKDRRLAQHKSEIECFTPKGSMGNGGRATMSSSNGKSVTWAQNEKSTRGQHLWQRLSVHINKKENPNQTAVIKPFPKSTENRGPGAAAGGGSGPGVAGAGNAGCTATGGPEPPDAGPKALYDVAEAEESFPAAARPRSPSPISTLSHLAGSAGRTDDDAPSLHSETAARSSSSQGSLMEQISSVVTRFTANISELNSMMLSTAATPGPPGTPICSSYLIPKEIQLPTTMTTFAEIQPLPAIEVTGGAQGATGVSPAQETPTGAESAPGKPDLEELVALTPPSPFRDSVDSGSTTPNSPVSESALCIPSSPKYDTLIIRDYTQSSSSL

[4] = biological target: T1, Metabotropic glutamate receptor 5; assay: Antagonist activity at rat mGluR5 expressed in HEK293T cells assessed as inhibition of glutamate-induced calcium flux by calcium fluorescence assay; format: functional, cell-based, HEK-293T; method in brief: as §1

T1 sequence (P31424 whole entry): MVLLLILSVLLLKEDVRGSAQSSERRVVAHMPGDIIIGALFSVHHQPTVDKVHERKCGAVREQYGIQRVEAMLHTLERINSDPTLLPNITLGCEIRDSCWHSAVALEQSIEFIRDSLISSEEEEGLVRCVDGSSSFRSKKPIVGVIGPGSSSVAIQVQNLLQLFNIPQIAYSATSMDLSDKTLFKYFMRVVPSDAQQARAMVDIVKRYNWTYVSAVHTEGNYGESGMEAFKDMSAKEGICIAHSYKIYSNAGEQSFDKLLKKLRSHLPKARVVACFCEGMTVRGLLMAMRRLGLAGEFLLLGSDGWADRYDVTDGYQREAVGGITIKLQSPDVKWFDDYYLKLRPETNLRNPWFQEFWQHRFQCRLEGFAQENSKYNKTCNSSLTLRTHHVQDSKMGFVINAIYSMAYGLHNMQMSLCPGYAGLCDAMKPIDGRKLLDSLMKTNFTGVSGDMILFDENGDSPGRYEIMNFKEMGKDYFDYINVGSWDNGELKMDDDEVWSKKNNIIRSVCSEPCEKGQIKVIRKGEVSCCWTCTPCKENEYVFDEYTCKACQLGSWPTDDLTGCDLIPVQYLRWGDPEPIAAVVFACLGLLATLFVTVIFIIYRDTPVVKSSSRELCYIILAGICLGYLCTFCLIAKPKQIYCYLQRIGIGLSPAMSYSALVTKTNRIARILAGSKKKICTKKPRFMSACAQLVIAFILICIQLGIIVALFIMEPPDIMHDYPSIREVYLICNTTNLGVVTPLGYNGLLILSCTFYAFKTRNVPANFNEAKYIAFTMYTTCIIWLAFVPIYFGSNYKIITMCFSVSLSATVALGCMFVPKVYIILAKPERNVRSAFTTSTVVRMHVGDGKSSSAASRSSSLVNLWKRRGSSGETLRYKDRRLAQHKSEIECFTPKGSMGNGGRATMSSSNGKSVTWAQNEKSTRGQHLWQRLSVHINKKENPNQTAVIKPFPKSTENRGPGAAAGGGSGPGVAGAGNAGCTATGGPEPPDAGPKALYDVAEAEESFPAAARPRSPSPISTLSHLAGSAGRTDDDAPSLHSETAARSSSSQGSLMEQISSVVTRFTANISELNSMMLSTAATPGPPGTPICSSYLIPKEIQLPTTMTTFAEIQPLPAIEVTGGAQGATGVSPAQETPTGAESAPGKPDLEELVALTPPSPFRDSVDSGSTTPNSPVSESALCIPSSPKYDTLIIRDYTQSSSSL

Row | Ki [1] [µM] | EC50 [2] [µM] | Activity [3] [%] | IC50 [4] [µM] | SMILES
1 | > 10 | 2.17 | 50.2 | – | N#Cc1cc(C(=O)Nc2cc(-c3ccccc3)nn2-c2ccccc2Cl)ccc1-c1cccc2ccccc12
2 | 1.05 | – | – | 1.55 | CCCCc1cccc(NC(=O)c2cc(F)cc(C#N)c2)n1
3 | 0.325 | – | – | 0.165 | CCCc1cccc(NC(=O)c2cc(F)cc(C#N)c2)n1
4 | 2.06 | > 30 | – | – | N#Cc1cc(C(=O)Nc2cc(-c3ccccc3)nn2-c2ccccc2Cl)ccc1-c1cccc(F)c1
5 | 0.344 | 0.646 | 67.6 | – | O=C(Nc1cc(-c2ccccc2)nn1-c1ccccc1Cl)c1cc(-c2cc(F)cc(F)c2)ccn1
6 | 2.83 | – | – | 4.17 | Cc1ccc(NC(=O)c2cc(F)cc(C#N)c2)nc1
7 | 0.023 | 2.43 | 68 | – | N#Cc1cc(C(=O)Nc2cc(-c3ccccc3)nn2-c2ccccc2Cl)ccc1-c1ccc(F)cc1
8 | 0.037 | 4.14 | 61.8 | – | N#Cc1cc(C(=O)Nc2cc(-c3ccccc3)nn2-c2ccccc2Cl)ccc1-c1ccccc1
9 | 0.762 | – | – | 0.169 | CCc1cccc(NC(=O)c2cc(F)cc(C#N)c2)n1
